ChEMBL document CHEMBL1152161, “A facile synthesis, antibacterial, and antitubercular studies of some piperidin-4-one and tetrahydropyridine derivatives” (2008)
Values after ≈ are worked out from the molar mass of the structure shown. Active and inactive are the calls of the source. The rule behind the calls is not given here.

Columns and labels:
Staphylococcus aureus [1] = test: Antibacterial activity against Staphylococcus aureus by broth micro dilution method; assay type: functional
Procedure, shortened: (§1)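 MIC90 was found by broth microdilution following NCCLS methods. Compounds were tested up to a top concentration of […]. Linezolid and trovafloxacin served as positive controls and DMSO as the negative control.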

Staphylococcus aureus [2] = test: Antibacterial activity against methicillin-resistant Staphylococcus aureus by broth micro dilution method; assay type: functional
Procedure, shortened: (§2)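 MIC90 was determined by broth microdilution following NCCLS methods. Linezolid and trovafloxacin were run as positive controls, with DMSO as the negative control. Compounds were tested up to a top concentration of 128.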

[3] = tested on: Staphylococcus epidermidis; test: Antibacterial activity against Staphylococcus epidermidis by broth micro dilution method; assay type: functional; procedure, shortened: as §2
[4] = tested on: Staphylococcus epidermidis; test: Antibacterial activity against methicillin-resistant Staphylococcus epidermidis by broth micro dilution method; assay type: functional; procedure, shortened: as §2
Enterococcus faecalis [5] = test: Antibacterial activity against Enterococcus faecalis by broth micro dilution method; assay type: functional; procedure, shortened: as §1
Enterococcus faecalis [6] = test: Antibacterial activity against vancomycin-resistant Enterococcus faecalis by broth micro dilution method; assay type: functional; procedure, shortened: as §2
Enterococcus faecalis [7] = test: Antibacterial activity against vancomycin and linezolid-resistant Enterococcus faecalis by broth micro dilution method; assay type: functional; procedure, shortened: as §2
Enterococcus faecium [8] = test: Antibacterial activity against Enterococcus faecium by broth micro dilution method; assay type: functional; procedure, shortened: as §1
Enterococcus faecium [9] = test: Antibacterial activity against vancomycin-resistant Enterococcus faecium by broth micro dilution method; assay type: functional; conditions: Enterococcus faecium; procedure, shortened: as §2
Escherichia coli [10] = test: Antibacterial activity against Escherichia coli LCB0010 at 128 ug/mL by broth micro dilution method; assay type: functional, organism-based
Pseudomonas aeruginosa [11] = test: Antibacterial activity against Pseudomonas aeruginosa by broth micro dilution method; assay type: functional; procedure, shortened: as §1
Moraxella catarrhalis [12] = test: Antibacterial activity against Moraxella catarrhalis by broth micro dilution method; assay type: functional; procedure, shortened: as §1
Escherichia coli [13] = test: Antibacterial activity against Escherichia coli LCB0011 at 128 ug/mL by broth micro dilution method; assay type: functional, organism-based
Escherichia coli [14] = test: Antibacterial activity against Escherichia coli LCB0012 at 128 ug/mL by broth micro dilution method; assay type: functional, organism-based
Klebsiella pneumoniae [15] = test: Antibacterial activity against Klebsiella pneumoniae at 128 ug/mL by broth micro dilution method; assay type: functional, organism-based
Haemophilus influenzae [16] = test: Antibacterial activity against Haemophilus influenzae at 128 ug/mL by broth micro dilution method; assay type: functional, organism-based
[17] = tested on: Mycobacterium tuberculosis; test: Antitubercular activity against Mycobacterium tuberculosis H37Rv ATCC 27294 by radiometric respiratory technique; assay type: functional
[18] = tested on: Mycobacterium tuberculosis; test: Antitubercular potency, ratio of Isoniazid MIC to drug MIC against Mycobacterium tuberculosis H37Rv ATCC 27294; assay type: functional
[19] = tested on: Mycobacterium tuberculosis; test: Antitubercular potency, ratio of Rifampicin MIC to drug MIC against Mycobacterium tuberculosis H37Rv ATCC 27294; assay type: functional
Staphylococcus aureus [20] = test: Antibacterial activity against Staphylococcus aureus at 128 ug/mL by broth micro dilution method; assay type: functional, organism-based
[21] = tested on: Staphylococcus epidermidis; test: Antibacterial activity against Staphylococcus epidermidis at 128 ug/mL by broth micro dilution method; assay type: functional, organism-based
[22] = tested on: Staphylococcus epidermidis; test: Antibacterial activity against methicillin-resistant Staphylococcus epidermidis at 128 ug/mL by broth micro dilution method; assay type: functional, organism-based; procedure, shortened: as §2
Enterococcus faecalis [23] = test: Antibacterial activity against vancomycin-resistant Enterococcus faecalis at 128 ug/mL by broth micro dilution method; assay type: functional, organism-based; procedure, shortened: as §2
Enterococcus faecalis [24] = test: Antibacterial activity against vancomycin and linezolid-resistant Enterococcus faecalis at 128 ug/mL by broth micro dilution method; assay type: functional, organism-based; procedure, shortened: as §2
Enterococcus faecium [25] = test: Antibacterial activity against Enterococcus faecium at 128 ug/mL by broth micro dilution method; assay type: functional, organism-based
Enterococcus faecium [26] = test: Antibacterial activity against vancomycin-resistant Enterococcus faecium at 128 ug/mL by broth micro dilution method; assay type: functional, organism-based; procedure, shortened: as §2
Pseudomonas aeruginosa [27] = test: Antibacterial activity against Pseudomonas aeruginosa at 128 ug/mL by broth micro dilution method; assay type: functional, organism-based
Moraxella catarrhalis [28] = test: Antibacterial activity against Moraxella catarrhalis at 128 ug/mL by broth micro dilution method; assay type: functional, organism-based
[29] = tested on: Mycobacterium tuberculosis; test: Antitubercular activity against Mycobacterium tuberculosis H37Rv ATCC 27294 at 256 ug/mL by radiometric respiratory technique; assay type: functional, organism-based
Escherichia coli [30] = test: Antibacterial activity against Escherichia coli LCB0011 by broth micro dilution method; assay type: functional; procedure, shortened: as §1
Escherichia coli [31] = test: Antibacterial activity against Escherichia coli LCB0012 by broth micro dilution method; assay type: functional; procedure, shortened: as §1
Klebsiella pneumoniae [32] = test: Antibacterial activity against Klebsiella pneumoniae by broth micro dilution method; assay type: functional; procedure, shortened: as §1
Haemophilus influenzae [33] = test: Antibacterial activity against Haemophilus influenzae by broth micro dilution method; assay type: functional; procedure, shortened: as §1
Escherichia coli [34] = test: Antibacterial activity against Escherichia coli LCB0010 by broth micro dilution method; assay type: functional; procedure, shortened: as §1

Compound: CCOC(=O)C1=C(O)CC(c2ccccc2)N(C(=O)CCl)C1c1ccccc1 (stereo not given)
- MIC90 (Staphylococcus aureus [1]): 32 µg/mL (≈ 80 µM)
- MIC90 (Staphylococcus aureus [2]): 64 µg/mL (≈ 160 µM)
- MIC90 [3]: 64 µg/mL (≈ 160 µM)
- MIC90 [4]: 128 µg/mL (≈ 320 µM)
- MIC90 (Enterococcus faecalis [5]): 32 µg/mL (≈ 80 µM)
- MIC90 (Enterococcus faecalis [6]): 64 µg/mL (≈ 160 µM)
- MIC90 (Enterococcus faecalis [7]): 32 µg/mL (≈ 80 µM)
- MIC90 (Enterococcus faecium [8]): 64 µg/mL (≈ 160 µM)
- MIC90 (Enterococcus faecium [9]): 16 µg/mL (≈ 40 µM)
- Activity (Escherichia coli [10]): inactive
- MIC90 (Pseudomonas aeruginosa [11]): 64 µg/mL (≈ 160 µM)
- MIC90 (Moraxella catarrhalis [12]): 32 µg/mL (≈ 80 µM)
- Activity (Escherichia coli [13]): inactive
- Activity (Escherichia coli [14]): inactive
- Activity (Klebsiella pneumoniae [15]): inactive
- Activity (Haemophilus influenzae [16]): inactive
- MIC [17]: 16 µg/mL (≈ 40 µM)
- Ratio [18]: 1.56
- Ratio [19]: 200

Compound: CCOC(=O)C1=C(OS(=O)(=O)c2cccc([N+](=O)[O-])c2)CC(c2ccccc2)N(C(=O)CCl)C1c1ccccc1 (stereo not given)
- MIC90 (Staphylococcus aureus [2]): 128 µg/mL (≈ 219 µM)
- MIC90 (Enterococcus faecalis [5]): 128 µg/mL (≈ 219 µM)
- Activity (Staphylococcus aureus [20]): inactive
- Activity [21]: inactive
- Activity [22]: inactive
- Activity (Enterococcus faecalis [23]): inactive
- Activity (Enterococcus faecalis [24]): inactive
- Activity (Enterococcus faecium [25]): inactive
- Activity (Enterococcus faecium [26]): inactive
- Activity (Escherichia coli [10]): inactive
- Activity (Escherichia coli [13]): inactive
- Activity (Escherichia coli [14]): inactive
- Activity (Pseudomonas aeruginosa [27]): inactive
- Activity (Klebsiella pneumoniae [15]): inactive
- Activity (Haemophilus influenzae [16]): inactive
- Activity (Moraxella catarrhalis [28]): inactive
- Activity [29]: inactive

Compound: N[C@@H]1[C@H]2CN(c3nc4c(cc3F)c(=O)c(C(=O)O)cn4-c3ccc(F)cc3F)C[C@@H]12 [TROVAFLOXACIN]
- MIC90 (Staphylococcus aureus [1]): < 0.0625 µg/mL
- MIC90 (Staphylococcus aureus [2]): 1 µg/mL (≈ 2.4 µM)
- MIC90 [3]: < 0.0625 µg/mL
- MIC90 (Enterococcus faecalis [5]): 0.128 µg/mL (≈ 0.307 µM)
- MIC90 (Enterococcus faecalis [6]): 8 µg/mL (≈ 19.2 µM)
- MIC90 (Enterococcus faecalis [7]): 16 µg/mL (≈ 38.4 µM)
- MIC90 (Enterococcus faecium [8]): 64 µg/mL (≈ 154 µM)
- MIC90 (Enterococcus faecium [9]): 8 µg/mL (≈ 19.2 µM)
- MIC90 (Escherichia coli [30]): < 0.0625 µg/mL
- MIC90 (Escherichia coli [31]): < 0.0625 µg/mL
- MIC90 (Pseudomonas aeruginosa [11]): 0.125 µg/mL (≈ 0.3 µM)
- MIC90 (Klebsiella pneumoniae [32]): 0.125 µg/mL (≈ 0.3 µM)
- MIC90 (Haemophilus influenzae [33]): < 0.0625 µg/mL
- MIC90 (Moraxella catarrhalis [12]): < 0.0625 µg/mL
- MIC90 (Escherichia coli [34]): < 0.0625 µg/mL

Compound: CCOC(=O)C1=C(OS(=O)(=O)c2ccc([N+](=O)[O-])cc2)CC(c2ccccc2)N(C(=O)CCl)C1c1ccccc1 (stereo not given)
- MIC90 (Staphylococcus aureus [1]): 16 µg/mL (≈ 27.3 µM)
- MIC90 (Staphylococcus aureus [2]): 64 µg/mL (≈ 109 µM)
- MIC90 [3]: 64 µg/mL (≈ 109 µM)
- MIC90 [4]: 64 µg/mL (≈ 109 µM)
- MIC90 (Enterococcus faecalis [5]): 16 µg/mL (≈ 27.3 µM)
- MIC90 (Enterococcus faecalis [6]): 32 µg/mL (≈ 54.7 µM)
- MIC90 (Enterococcus faecalis [7]): 64 µg/mL (≈ 109 µM)
- MIC90 (Enterococcus faecium [8]): 32 µg/mL (≈ 54.7 µM)
- MIC90 (Enterococcus faecium [9]): 16 µg/mL (≈ 27.3 µM)
- Activity (Escherichia coli [10]): inactive
- MIC90 (Escherichia coli [30]): 128 µg/mL (≈ 219 µM)
- MIC90 (Klebsiella pneumoniae [32]): 64 µg/mL (≈ 109 µM)
- MIC90 (Moraxella catarrhalis [12]): 32 µg/mL (≈ 54.7 µM)
- Activity (Escherichia coli [14]): inactive
- Activity (Pseudomonas aeruginosa [27]): inactive
- Activity (Haemophilus influenzae [16]): inactive
- MIC [17]: 16 µg/mL (≈ 27.3 µM)
- Ratio [18]: 1.56
- Ratio [19]: 200
